SR-BI DiI-HDL act = activators of SR-BI mediated HDL lipid uptake | 320,000 compounds, 0.096% hits | CHO ldlA[mSR-BI] cells, DiI-HDL uptake fluorescence, 3 h; 100 = double the neutral-control signal | activation, % at 12.5 µM;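 active = mean replicate activation of at least 60% and every replicate at or above 60%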;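 note: 0% = median plate neutral-control signal and 100% = twice that signal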
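Assay system: CHO ldlA[mSR-BI] cells, LDL receptor-null, SR-BI overexpressing; medium: Ham's F12 with 0.5% BSA, HEPES 25 mM, pH 7.4; also added: DiI-HDL 10 µg/mL; timing: 3 h uptake period with compound, 37 °C; signal: DiI fluorescence, bottom read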
DYRK1A inh = Dyrk1A (rat) kinase inhibition. ADP-Glo luminescence, NFATc1 peptide. Q63470. 310,000 compounds, 0.43% hits. AID 504441. inhibition, % at 12.5 µM;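 note: plate controls were vehicle with enzyme for no effect and no enzyme for full effect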
SR-BI HDL uptake = blocks mouse SR-BI lipid uptake from DiI-HDL; Q61009; ldlA[mSR-BI] CHO cells, DiI-HDL uptake fluorescence, 3 h; inhibition, % at 12.5 µM; 320,000 compounds, 0.96% hits;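 active = mean replicate inhibition of at least 70% and a set share of replicates each scoring 70 or more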;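 note: 0% = median of neutral control wells and 100% = median of positive control wells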
CDK5 p35 inh = CDK5/p35 (human) kinase inhibition. Q00535+Q15078. Recombinant CDK5/p35, ADP-Glo luminescence, 60 min. inhibition, % at 10 µM. 330,000 compounds, 0.01% hits;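 active = highest replicate inhibition of at least 50% and at least 75% of replicates reaching 50%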;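 note: plate controls were DMSO neutral control for no effect and GW8510 at 10 µM for full effect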
dFosB activator = mouse delta FosB homodimer activation. P13346. purified delta FosB, TAMRA-CDK5 oligo fluorescence polarization; percent of positive-control signal above neutral wells. activation, % at 25 µM. 340,000 compounds, 0.99% hits;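 active = mean activation above about 17%, with every replicate also reaching it, limit read from the data, passing the limit was not always enough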
NSD2 HMT inh = NSD2 (human) methyltransferase inhibition. NSD2 peptide methylation, AlphaScreen, 120 min. inhibition, % at 12.5 µM. 310,000 compounds, 0.54% hits. AID 743445
Alpha artifact = AlphaScreen assay artifact in NSD2 counter-screen. AlphaScreen artifact counterscreen, preloaded methylated H4 peptide. 1,500 compounds, 9.4% hits. shares compounds with NSD2 HMT inh. AC35, µM (doses to about 10 µM), for the others: at the top dose activity change, negative = signal loss; call rule not given here
Numbers without * were called inactive; ? = inconclusive; / = no result given. In the library only some 2.5% were active in any assay of this set; here they are far more common. Cut-off read from the data, not from the text of the source, unless noted: active = inhibition above about 50%; inactive = the rest.

SMILES	SR-BI DiI-HDL act	DYRK1A inh	SR-BI HDL uptake	CDK5 p35 inh	dFosB activator	NSD2 HMT inh	Alpha artifact
CN(C)CCCN(C(=O)c1ccc(S(=O)(=O)N2CCCCCC2)cc1)c1nc2ccc(F)cc2s1	-13	3	13	-1	0	3	/
COc1cc(NCCCNC(C)C)c2nccc(C)c2c1	-4	/	4	-1	11	107*	-4%
CN(C)c1cccc2c1c(NC(=O)Nc1ccccc1)nn2C	-44	/	44	-1	-13	88*	-1%
Cc1cc(=O)cc(C)n1-c1ccc(O)cc1	32	3	-32	2	5	71*	-2%
O=C(NC1CCCCC1)c1ccc(S(=O)(=O)NCc2ccco2)cc1	9	1	-9	0	-4	55*	-7%
Cc1nc(-[n+]2nc(-c3ccncc3)nn2-c2ccccc2)sc1C	/	/	/	/	/	69*	2.1µM*
Cn1c(=O)cc2c3c(c(N4CCCCC4)ccc31)C(=O)c1ccccc1-2	/	/	/	/	/	71*	7.8µM*
Nc1c(Br)cc(Br)c2c1[nH]c(=O)c1ccccc12	/	/	/	/	/	73*	-8%
Cc1noc(C)c1CSCC(=O)OCc1nnc(-c2ccc([N+](=O)[O-])cc2)o1	-18	/	18	1	-1	4	/
CCOC(=O)c1c(C)oc2c1c(C=NCCC(=O)O)c(O)c1ccccc12	2	5	-2	0	-9	164*	0%
O=C(NC1CCCCC1)C(c1ccc2ncccc2c1)N(Cc1ccc2c(c1)OCO2)C(=O)c1ccc2c(c1)OCCO2 (stereo unspecified)	2	0	-2	-1	-7	1	/
COc1ccc(OCC(=O)N2CCN(c3nnc(-c4ccccc4)c4ccccc34)CC2)cc1	-56	-3	56	0	-17	1	/
Cc1cc(Cl)c(OCCN2C(=O)NC(C)(C)C2=O)c(Br)c1	-5	-7	5	-2	-4	71*	0%
S=C1NCN(Cc2ccco2)CN1CCc1ccccc1	-5	6	5	0	-1	53*	-3%
O=C(CSc1nnc2ccccn12)NNC(=O)c1ccc([N+](=O)[O-])cc1	14	2	-14	0	-1	86*	-4%
C=CCn1c(SCc2ccc3c(c2)OCO3)nc2scc(-c3ccco3)c2c1=O	11	-2	-11	0	-12	117*	-3%
CCn1c(SCC(=O)NC2CCCCC2)nnc1-c1cccs1	33	6	-33	3	-7	-1	/
CC1CCN(C(=O)CSc2nc(=O)n3ccccc3n2)CC1	19	0	-19	2	-7	1	/
COC(=O)c1c(SCC(=O)Nc2ccc(C)c(C)c2)nc(=O)[nH]c1C	3	3	-3	1	-3	116*	-3%
COc1cccc2c1N1C(=O)c3c(C(=O)O)cccc3C1CC2(C)C (stereo unspecified)	8	2	-8	0	3	101*	-1%
CC(=O)c1ccc(N2CCN(C(=O)c3ccc(S(=O)(=O)NCc4ccco4)cc3)CC2)cc1	-48	/	48	-2	-2	-1	/
Cc1c(-c2ccc(/C=N/NC(=O)C(=O)Nc3ccccc3F)o2)cccc1[N+](=O)[O-]	/	/	/	/	/	64*	-3%
O=C(NCc1ccco1)Nc1cccc([N+](=O)[O-])c1	7	10	-7	0	2	52*	-1%
O=C(N[C@H]1CCCCNC1=O)c1cc(COc2ccc(F)cc2F)on1	22	-1	-22	-2	-4	1	/
CC12CC3(C)CC(C)(C1)CC(C(=O)NC1=NCCS1)(C2)C3	1	-2	-1	-2	-12	121*	-4%
SMILES	SR-BI DiI-HDL act	DYRK1A inh	SR-BI HDL uptake	CDK5 p35 inh	dFosB activator	NSD2 HMT inh	Alpha artifact
O=C(NNC(=O)c1cccs1)c1ccc(Cl)c([N+](=O)[O-])c1	3	-1	-3	0	1	54*	-6%
CCCCN(C)CCNC(=S)Nc1ccc2nc(N3CCN(CC)CC3)cc(C)c2c1	5	17	-5	2	?	29	/
CC(=O)c1ccc(NC(=O)CC2Nc3cccc4cccc(c34)NC2=O)cc1 (stereo unspecified)	-20	2	20	0	-7	78*	-5%
c1cc(-c2ccoc2)n2ccnc2c1	/	/	/	/	/	105*	-1%
O=C(Cn1cc([N+](=O)[O-])ccc1=O)N1CCCc2ccccc21	15	7	-15	-2	2	2	/
CC(C)(C)Nc1nc(-c2ccc3c(c2)CCN3C(=O)C2CC2)cs1	/	-1	/	1	-8	-3	/
CCOc1cccc2cc(-c3csc(NC(=O)CCC(=O)NC4CCCC4)n3)c(=O)oc12	/	/	/	/	/	5	/
Cn1nc(C#N)c(=O)[nH]c1=O	0	-6	0	1	-7	-5	/
Cc1ccc(S(=O)(=O)N2CCCC(C(=O)Nc3c(C)n(C)n(-c4ccccc4)c3=O)C2)cc1C (stereo unspecified)	/	/	/	/	/	0	/
O=C(C[C@@H]1C/C=C\CCCC(=O)OC[C@@H]2CCCN2C1=O)NCCO	2	-3	-2	-1	1	/	/
CN(C)C=Nc1ccc2nc3c(cc2c1)[nH]c1ccccc13	10	37	-10	2	-93	-6	/
CCOc1ccccc1N1CCN(C/C=C/c2ccc(N(C)C)cc2)CC1	-7	4	7	1	-3	69*	9.2µM*
O=C(NCCC(=O)N1CCc2ccccc21)c1ccco1	-4	-5	4	-8	-1	68*	-2%
O=C(Cn1nc(-c2ccccc2)c2ccccc2c1=O)NCCO	7	7	-7	0	-11	1	/
Cc1ccc(C2=NC(=O)/C(=C/c3cc(O)c(O)c(Br)c3)S2)cc1	-69	-2	69	2	-20	120*	8.2µM*
O=C(NCC1CCCCC1)c1cc(-c2cc(F)ccc2OCC2CCCO2)n[nH]1 (stereo unspecified)	/	/	/	/	/	4	/
CC(=O)Nc1ccc(-c2c(C)cc3oc(=O)cc(-c4ccccc4)c3c2C)cc1	-67	5	67	-1	-6	/	/
Cc1cccc(C(=O)NCc2nnc(SCC(=O)Nc3nncs3)n2C)c1	7	5	-7	-7	1	6	/
CCNCCNc1ccc(Cl)cc1[N+](=O)[O-]	5	4	-5	0	6	64*	-3%
Cc1ccc(-c2nnc(N3CCC(C)CC3)c3ccccc23)cc1	-66	2	66	-7	-3	-2	/

Source: PubChem (Broad Institute)
